{
  "source": "ChEMBL document CHEMBL4354828",
  "about": "“Discovery of Taniborbactam (VNRX-5133): A Broad-Spectrum Serine- and Metallo-β-lactamase Inhibitor for Carbapenem-Resistant Bacterial Infections” (J Med Chem, 2020)",
  "key": {"Escherichia coli [1]": {"system": "Escherichia coli", "experiment": "Inhibition of VIM-1/VIM-2/VIM-4/NDM-1 in Escherichia coli assessed as cefepime antibacterial activity at 4 ug/ml after 16 to 20 hrs by CLSI-based microbroth dilution method", "in_short": "(§1)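 Panel of 14 clinical isolates expressing class B VIM- or NDM-type MBLs: E. coli (4), E. cloacae (2), K. pneumoniae (4), P. aeruginosa (1), A. baumannii (3).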"}, "Escherichia coli [2]": {"system": "Escherichia coli", "experiment": "Inhibition of NDM in Escherichia coli CDC-0452 assessed as meropenem antibacterial activity at 4 ug/ml after 16 to 20 hrs by CLSI-based microbroth dilution method (reference value: […] ug/ml)"}, "Klebsiella pneumoniae [3]": {"system": "Klebsiella pneumoniae", "experiment": "Inhibition of VIM-1/VIM-2/VIM-4/NDM-1 in Klebsiella pneumoniae assessed as cefepime antibacterial activity at 4 ug/ml after 16 to 20 hrs by CLSI-based microbroth dilution method"}, "Enterobacter cloacae [4]": {"system": "Enterobacter cloacae", "experiment": "Inhibition of TEM/CTX-M/SHV/Cephalosporinase in Enterobacter cloacae CH23 assessed as cefepime antibacterial activity at 4 ug/ml after 16 to 20 hrs by CLSI-based microbroth dilution method (Rvb > […] ug/ml)"}, "Pseudomonas aeruginosa [5]": {"system": "Pseudomonas aeruginosa", "experiment": "Inhibition of KPC-2/PDC-42 in Pseudomonas aeruginosa CDC-0356 assessed as piperacillin antibacterial activity at 16 ug/ml after 16 to 20 hrs by CLSI-based microbroth dilution method (Rvb > […] ug/ml)"}, "[6]": {"experiment": "Inhibition of bacterial CMY-2 using nitrocefin as substrate preincubated for 15 mins followed by susbtrate addition and measured after 10 mins by spectrophotometric method", "set-up": "species or system Bacteria"}, "Pseudomonas aeruginosa [7]": {"system": "Pseudomonas aeruginosa", "experiment": "Inhibition of VIM-1/VIM-2/VIM-4/NDM-1 in Pseudomonas aeruginosa assessed as cefepime antibacterial activity at 4 ug/ml after 16 to 20 hrs by CLSI-based microbroth dilution method", "in_short": "as §1"}, "Escherichia coli [8]": {"system": "Escherichia coli", "experiment": "Inhibition of TEM/CTX-M/SHV/Cephalosporinase in Escherichia coli EC1552 assessed as cefepime antibacterial activity at 4 ug/ml after 16 to 20 hrs by CLSI-based microbroth dilution method (reference value: […] ug/ml)"}, "Escherichia coli [9]": {"system": "Escherichia coli", "experiment": "Inhibition of NDM in Escherichia coli CDC-0452 assessed as piperacillin antibacterial activity at 16 ug/ml after 16 to 20 hrs by CLSI-based microbroth dilution method (Rvb > […] ug/ml)"}, "[10]": {"experiment": "Inhibition of bacterial IMP-1 using nitrocefin as substrate preincubated for 15 mins followed by susbtrate addition and measured after 10 mins by spectrophotometric method", "set-up": "species or system Bacteria"}, "Escherichia coli [11]": {"system": "Escherichia coli", "experiment": "Inhibition of NDM-1/CMY-6/OXA-1 in Escherichia coli CDC-0055 assessed as piperacillin antibacterial activity at 16 ug/ml after 16 to 20 hrs by CLSI-based microbroth dilution method", "in_short": "(§2)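 MDR β-lactamase-producing Gram-negative clinical isolates. […] MIC was reported as the inhibitor concentration that restores the partner's antibacterial activity.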"}, "Enterobacter cloacae [12]": {"system": "Enterobacter cloacae", "experiment": "Inhibition of VIM-1/VIM-2/VIM-4/NDM-1 in Enterobacter cloacae assessed as cefepime antibacterial activity at 4 ug/ml after 16 to 20 hrs by CLSI-based microbroth dilution method", "in_short": "as §1"}, "[13]": {"experiment": "Inhibition of bacterial KPC-2 using imipenem as substrate preincubated for 15 mins followed by susbtrate addition and measured after 10 mins by spectrophotometric method", "set-up": "species or system Bacteria"}, "Pseudomonas aeruginosa [14]": {"system": "Pseudomonas aeruginosa", "experiment": "Inhibition of KPC-2/PDC-42 in Pseudomonas aeruginosa CDC-0356 assessed as cefepime antibacterial activity at 8 ug/ml after 16 to 20 hrs by CLSI-based microbroth dilution method (Rvb > […] ug/ml)"}, "Acinetobacter baumannii": {"system": "Acinetobacter baumannii", "experiment": "Inhibition of VIM-1/VIM-2/VIM-4/NDM-1 in Acinetobacter baumannii assessed as cefepime antibacterial activity at 4 ug/ml after 16 to 20 hrs by CLSI-based microbroth dilution method", "in_short": "as §1"}, "[15]": {"experiment": "Inhibition of bacterial VIM-2 using nitrocefin as substrate preincubated for 15 mins followed by susbtrate addition and measured after 10 mins by spectrophotometric method", "set-up": "species or system Bacteria", "in_short": "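Purified β-lactamase inhibition. IC50 values are the average of duplicates unless otherwise indicated.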"}, "[16]": {"experiment": "Inhibition of bacterial SHV-5 using cefotaxime as substrate preincubated for 15 mins followed by susbtrate addition and measured after 10 mins by spectrophotometric method", "set-up": "species or system Bacteria"}, "Pseudomonas aeruginosa [17]": {"system": "Pseudomonas aeruginosa", "experiment": "Inhibition of VIM in Pseudomonas aeruginosa CDC-0457 assessed as cefepime antibacterial activity at 8 ug/ml after 16 to 20 hrs by CLSI-based microbroth dilution method"}, "[18]": {"experiment": "Inhibition of bacterial OXA-48 using nitrocefin as substrate preincubated for 15 mins followed by susbtrate addition and measured after 10 mins by spectrophotometric method", "set-up": "species or system Bacteria"}, "[19]": {"system": "Klebsiella pneumoniae ATCC BAA-1705", "experiment": "Inhibition of KPC-2 in Klebsiella pneumoniae ATCC BAA 1705 assessed as meropenem antibacterial activity at 4 ug/ml after 16 to 20 hrs by CLSI-based microbroth dilution method (reference value: […] ug/ml)"}, "Klebsiella pneumoniae [20]": {"system": "Klebsiella pneumoniae", "experiment": "Inhibition of TEM/CTX-M/SHV in Klebsiella pneumoniae 9032 assessed as cefepime antibacterial activity at 4 ug/ml after 16 to 20 hrs by CLSI-based microbroth dilution method (reference value: […] ug/ml)"}, "Escherichia coli [21]": {"system": "Escherichia coli", "experiment": "Inhibition of NDM-1/CMY-6/OXA-1 in Escherichia coli CDC-0055 assessed as meropenem antibacterial activity at 4 ug/ml after 16 to 20 hrs by CLSI-based microbroth dilution method (reference value: […] ug/ml)"}, "Escherichia coli [22]": {"system": "Escherichia coli", "experiment": "Inhibition of NDM-1/CMY-6/OXA-1 in Escherichia coli CDC-0055 assessed as cefepime antibacterial activity at 8 ug/ml after 16 to 20 hrs by CLSI-based microbroth dilution method", "in_short": "as §2"}, "Pseudomonas aeruginosa [23]": {"system": "Pseudomonas aeruginosa", "experiment": "Inhibition of KPC-2/PDC-42 in Pseudomonas aeruginosa CDC-0356 assessed as meropenem antibacterial activity at 4 ug/ml after 16 to 20 hrs by CLSI-based microbroth dilution method (reference value: […] ug/ml)"}, "Pseudomonas aeruginosa [24]": {"system": "Pseudomonas aeruginosa", "experiment": "Inhibition of VIM in Pseudomonas aeruginosa CDC-0457 assessed as meropenem antibacterial activity at 4 ug/ml after 16 to 20 hrs by CLSI-based microbroth dilution method"}, "[25]": {"experiment": "Inhibition of bacterial NDM-1 using cefepime as substrate preincubated for 15 mins followed by susbtrate addition and measured after 10 mins by spectrophotometric method", "set-up": "species or system Bacteria"}, "[26]": {"experiment": "Inhibition of bacterial CTX-M-15 using cefotaxime as substrate preincubated for 15 mins followed by susbtrate addition and measured after 10 mins by spectrophotometric method", "set-up": "species or system Bacteria"}},
  "data": [
    {"compound": "C[C@]1(Cn2ccnn2)[C@H](C(=O)O)N2C(=O)C[C@H]2S1(=O)=O", "note": "[TAZOBACTAM]", "values": [
      {"measurement": "MIC50", "setting": "Escherichia coli [1]", "value": "> 32", "unit": "µg/mL"},
      {"measurement": "MIC90", "setting": "Escherichia coli [1]", "value": "> 32", "unit": "µg/mL"},
      {"measurement": "MIC", "setting": "Escherichia coli [2]", "value": "> 16", "unit": "µg/mL"},
      {"measurement": "MIC50", "setting": "Klebsiella pneumoniae [3]", "value": "> 32", "unit": "µg/mL"},
      {"measurement": "MIC90", "setting": "Klebsiella pneumoniae [3]", "value": "> 32", "unit": "µg/mL"},
      {"measurement": "MIC", "setting": "Enterobacter cloacae [4]", "value": "> 16", "unit": "µg/mL"},
      {"measurement": "MIC", "setting": "Pseudomonas aeruginosa [5]", "value": "> 16", "unit": "µg/mL"},
      {"measurement": "IC50", "setting": "[6]", "value": 410, "unit": "nM"},
      {"measurement": "MIC50", "setting": "Pseudomonas aeruginosa [7]", "value": "> 32", "unit": "µg/mL"},
      {"measurement": "MIC90", "setting": "Pseudomonas aeruginosa [7]", "value": "> 32", "unit": "µg/mL"},
      {"measurement": "MIC", "setting": "Escherichia coli [8]", "value": 4, "unit": "µg/mL"},
      {"measurement": "MIC", "setting": "Escherichia coli [9]", "value": "> 16", "unit": "µg/mL"},
      {"measurement": "IC50", "setting": "[10]", "value": "> 100", "unit": "µM"},
      {"measurement": "MIC", "setting": "Escherichia coli [11]", "value": "> 16", "unit": "µg/mL"},
      {"measurement": "MIC50", "setting": "Enterobacter cloacae [12]", "value": "> 32", "unit": "µg/mL"},
      {"measurement": "MIC90", "setting": "Enterobacter cloacae [12]", "value": "> 32", "unit": "µg/mL"},
      {"measurement": "IC50", "setting": "[13]", "value": 1700, "unit": "nM"},
      {"measurement": "MIC", "setting": "Pseudomonas aeruginosa [14]", "value": "> 16", "unit": "µg/mL"},
      {"measurement": "MIC50", "setting": "Acinetobacter baumannii", "value": "> 32", "unit": "µg/mL"},
      {"measurement": "MIC90", "setting": "Acinetobacter baumannii", "value": "> 32", "unit": "µg/mL"},
      {"measurement": "IC50", "setting": "[15]", "value": "> 100", "unit": "µM"},
      {"measurement": "IC50", "setting": "[16]", "value": 15, "unit": "nM"},
      {"measurement": "MIC", "setting": "Pseudomonas aeruginosa [17]", "value": "> 16", "unit": "µg/mL"},
      {"measurement": "IC50", "setting": "[18]", "value": 550, "unit": "nM"},
      {"measurement": "MIC", "setting": "[19]", "value": 8, "unit": "µg/mL"},
      {"measurement": "MIC", "setting": "Klebsiella pneumoniae [20]", "value": 4, "unit": "µg/mL"},
      {"measurement": "MIC", "setting": "Escherichia coli [21]", "value": "> 16", "unit": "µg/mL"},
      {"measurement": "MIC", "setting": "Escherichia coli [22]", "value": "> 16", "unit": "µg/mL"},
      {"measurement": "MIC", "setting": "Pseudomonas aeruginosa [23]", "value": "> 16", "unit": "µg/mL"},
      {"measurement": "MIC", "setting": "Pseudomonas aeruginosa [24]", "value": "> 16", "unit": "µg/mL"},
      {"measurement": "IC50", "setting": "[25]", "value": "> 100", "unit": "µM"},
      {"measurement": "IC50", "setting": "[26]", "value": 1, "unit": "nM"}
    ]}
  ]
}
